Experimental data as given in ChEMBL document CHEMBL1255473, “Homozygous triplicate mutations in three 16S rRNA genes responsible for high-level aminoglycoside resistance in Nocardia farcinica clinical isolates from a Canada-wide bovine mastitis epizootic” (2010).
Values after ≈ are worked out from the molar mass of the structure shown. Active and inactive are the calls of the source. The calls are words filed in the database; no cut-off is given here.

Legend:
Nocardia farcinica [1] = assay: Antimicrobial activity against amikacin-susceptible Nocardia farcinica IFM 10152 after 3 days by broth microdilution method; assay type: functional
Summary of the method: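 Broth microdilution in BHI medium, final inoculum 10^4 CFU/ml. Host strain carried empty pNV19 vector. Cells incubated with serial aminoglycoside concentrations at 37°C for 3 days. MIC read from OD600.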

Nocardia farcinica [2] = assay: Antimicrobial activity against amikacin-resistant Nocardia farcinica IFM 10580 after 3 days by broth microdilution method; assay type: functional
Summary of the method: (§1)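 Broth microdilution in BHI medium with a range of aminoglycosides. Cells were incubated at 37°C, OD600 was measured, and the MIC was read on day 3 of incubation.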

Nocardia farcinica [3] = assay: Antimicrobial activity against amikacin-susceptible Nocardia farcinica IFM 10152 harboring 16s rRNA A1408G mutant after 3 days by broth microdilution method; assay type: functional; summary of the method: as §1
Nocardia farcinica [4] = assay: Antimicrobial activity against amikacin-susceptible Nocardia farcinica IFM 10152 harboring 16s rRNA A1408G mutant after 5 days by broth microdilution method; assay type: functional
Summary of the method: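 Broth microdilution in BHI medium across several aminoglycosides. Cells were held at 37°C and MIC was determined from OD600 on day 5 of incubation.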

Nocardia farcinica [5] = assay: Antimicrobial activity against amikacin-resistant Nocardia farcinica IFM 10580 assessed as cell growth at 1024 ug/ml at <12 hrs; assay type: functional, organism-based
Summary of the method: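 Cells were cultured in the presence of 1,024 μg/ml amikacin and growth was followed over time.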

Nocardia farcinica [6] = assay: Antimicrobial activity against amikacin-susceptible Nocardia farcinica IFM 10152-M2 expressing wild type rrnB gene and plasmid encoded rrnA A1408G and rrnC A1408G mutant genes after 3 days by broth microdilution method; assay type: functional; conditions: IFM 10152-M2, 72 h; summary of the method: as §1
Nocardia farcinica [7] = assay: Antimicrobial activity against amikacin-susceptible Nocardia farcinica IFM 10152-M3 expressing rrnA A1408G, rrnB A1408G and rrnC A1408G mutant genes after 3 days by broth microdilution method; assay type: functional; conditions: IFM 10152-M3, 72 h; summary of the method: as §1
Nocardia farcinica [8] = assay: Antimicrobial activity against amikacin-susceptible Nocardia farcinica IFM 10152-M2 expressing rrnA A1408G and rrnC A1408G mutant genes after 3 days by broth microdilution method; assay type: functional; conditions: IFM 10152-M2, 72 h; summary of the method: as §1
Nocardia farcinica [9] = assay: Antimicrobial activity against amikacin-susceptible Nocardia farcinica isolate IFM 10152-M3 assessed as cell growth at 1024 ug/ml at <12 hrs; assay type: functional, organism-based
Nocardia farcinica [10] = assay: Antimicrobial activity against amikacin-susceptible Nocardia farcinica isolate IFM 10152-M2 assessed as cell growth at 1024 ug/ml after 24 hrs
Nocardia farcinica [11] = assay: Antimicrobial activity against amikacin-susceptible Nocardia farcinica isolate IFM 10152-M2 assessed as cell growth at 1024 ug/ml after 24 hrs; assay type: functional, organism-based

Question: Which MIC (Nocardia farcinica [1]; IFM 10152, 72 h) does the source give for `CN[C@H]1C[C@@H](N)[C@H](O)[C@@H](O[C@@H]2O[C@H](CO)[C@H](O)[C@H]3O[C@@]4(O[C@H]23)O[C@H]([C@H](N)CO)[C@H](O)[C@H](O)[C@H]4O)[C@@H]1O` here?
Answer: 32 µg/mL (≈ 60.7 µM)

Question: And the MIC (Nocardia farcinica [2]; IFM 10580, 72 h)?
Answer: 32 µg/mL (≈ 60.7 µM)

Question: And the MIC (Nocardia farcinica [3]; IFM 10152, 72 h)?
Answer: 32 µg/mL (≈ 60.7 µM)

Question: What about the MIC (Nocardia farcinica [4]; IFM 10152, 120 h) of the same compound?
Answer: 32 µg/mL (≈ 60.7 µM)

Question: How did the MIC (Nocardia farcinica [1]; IFM 10152, 72 h) turn out when `NCC[C@H](O)C(=O)N[C@@H]1C[C@H](N)[C@@H](O[C@H]2O[C@H](CN)[C@@H](O)[C@H](O)[C@H]2O)[C@H](O)[C@H]1O[C@H]1O[C@H](CO)[C@@H](O)[C@H](N)[C@H]1O` [AMIKACIN] was run?
Answer: < 1 µg/mL

Question: And the Activity (Nocardia farcinica [5])?
Answer: inactive

Question: And the MIC (Nocardia farcinica [6])?
Answer: > 1020 µg/mL

Question: And the MIC (Nocardia farcinica [7])?
Answer: > 1020 µg/mL

Question: And the MIC (Nocardia farcinica [2]; IFM 10580, 72 h)?
Answer: > 1020 µg/mL

Question: And the MIC (Nocardia farcinica [3]; IFM 10152, 72 h)?
Answer: 64 µg/mL (≈ 109 µM)

Question: What about the MIC (Nocardia farcinica [8]) of the same compound?
Answer: < 1 µg/mL

Question: And the Activity (Nocardia farcinica [9])?
Answer: inactive

Question: And the MIC (Nocardia farcinica [4]; IFM 10152, 120 h)?
Answer: > 1020 µg/mL

Question: And the Activity (Nocardia farcinica [10])?
Answer: inactive

Question: And the Activity (Nocardia farcinica [11])?
Answer: inactive

Question: What does the source list for `CN[C@@H]1[C@@H](O[C@H]2O[C@H](CO)[C@@H](N)[C@H](O)[C@H]2O)OC2C[C@@H](N)[C@@H](O[C@H]3[C@H](O)[C@@H](O)[C@H](N)C[C@@H]3N)OC2[C@@H]1O` (some centres undefined) [APRAMYCIN]?
Answer: MIC (Nocardia farcinica [1]; IFM 10152, 72 h): 32 µg/mL (≈ 59.3 µM); MIC (Nocardia farcinica [2]; IFM 10580, 72 h): > 1020 µg/mL; MIC (Nocardia farcinica [3]; IFM 10152, 72 h): 64 µg/mL (≈ 119 µM); MIC (Nocardia farcinica [4]; IFM 10152, 120 h): 256 µg/mL (≈ 474 µM)

Question: With `NCC[C@H](O)C(=O)N[C@@H]1C[C@H](N)[C@@H](O[C@H]2O[C@H](CN)CC[C@H]2N)[C@H](O)[C@H]1O[C@H]1O[C@H](CO)[C@@H](O)[C@H](N)[C@H]1O` [ARBEKACIN] as the compound, how does the MIC (Nocardia farcinica [1]; IFM 10152, 72 h) read?
Answer: < 1 µg/mL

Question: What about the MIC (Nocardia farcinica [2]; IFM 10580, 72 h) of the same compound?
Answer: > 1020 µg/mL

Question: What about the MIC (Nocardia farcinica [3]; IFM 10152, 72 h) of the same compound?
Answer: 2 µg/mL (≈ 3.62 µM)

Question: What about the MIC (Nocardia farcinica [4]; IFM 10152, 120 h) of the same compound?
Answer: > 1020 µg/mL

Question: For `NC[C@@H]1O[C@H](O[C@H]2[C@@H](O)[C@H](O[C@@H]3[C@@H](O)[C@H](N)C[C@H](N)[C@H]3O[C@H]3O[C@H](CN)[C@@H](O)[C@H](O)[C@H]3N)O[C@@H]2CO)[C@H](N)[C@@H](O)[C@@H]1O` [FRAMYCETIN], which MIC (Nocardia farcinica [1]; IFM 10152, 72 h) is on record?
Answer: 16 µg/mL (≈ 26 µM)

Question: And the MIC (Nocardia farcinica [2]; IFM 10580, 72 h)?
Answer: > 1020 µg/mL

Question: And the MIC (Nocardia farcinica [3]; IFM 10152, 72 h)?
Answer: > 1020 µg/mL

Question: What about the MIC (Nocardia farcinica [4]; IFM 10152, 120 h) of the same compound?
Answer: > 1020 µg/mL

Question: Which results are given for `CN[C@@H]1[C@@H](O)[C@@H](O[C@@H]2[C@@H](O)[C@H](O[C@H]3O[C@H](CN)[C@@H](O)[C@H](O)[C@H]3O)[C@@H](N)C[C@H]2NC(=O)[C@@H](O)CN)OC[C@]1(C)O` [ISEPAMICIN]?
Answer: MIC (Nocardia farcinica [1]; IFM 10152, 72 h): < 1 µg/mL; MIC (Nocardia farcinica [2]; IFM 10580, 72 h): > 1020 µg/mL; MIC (Nocardia farcinica [3]; IFM 10152, 72 h): 16 µg/mL (≈ 28.1 µM); MIC (Nocardia farcinica [4]; IFM 10152, 120 h): 128 µg/mL (≈ 225 µM)

Question: What does the source list for `NC[C@H]1O[C@H](O[C@H]2[C@H](O)[C@@H](O[C@H]3O[C@H](CO)[C@@H](O)[C@H](N)[C@H]3O)[C@H](N)C[C@@H]2N)[C@H](O)[C@@H](O)[C@@H]1O` [KANAMYCIN]?
Answer: MIC (Nocardia farcinica [1]; IFM 10152, 72 h): 256 µg/mL (≈ 528 µM); MIC (Nocardia farcinica [2]; IFM 10580, 72 h): > 1020 µg/mL; MIC (Nocardia farcinica [3]; IFM 10152, 72 h): > 1020 µg/mL; MIC (Nocardia farcinica [4]; IFM 10152, 120 h): > 1020 µg/mL

Question: For `CCN[C@@H]1C[C@H](N)[C@@H](O[C@H]2OC(CN)=CC[C@H]2N)[C@H](O)[C@H]1O[C@H]1OC[C@](C)(O)[C@H](NC)[C@H]1O` [NETILMICIN], which MIC (Nocardia farcinica [1]; IFM 10152, 72 h) is on record?
Answer: < 1 µg/mL

Question: And the MIC (Nocardia farcinica [2]; IFM 10580, 72 h)?
Answer: > 1020 µg/mL

Question: What about the MIC (Nocardia farcinica [3]; IFM 10152, 72 h) of the same compound?
Answer: 4 µg/mL (≈ 8.41 µM)

Question: And the MIC (Nocardia farcinica [4]; IFM 10152, 120 h)?
Answer: 32 µg/mL (≈ 67.3 µM)

Question: What does the source list for `NC[C@@H]1O[C@H](O[C@H]2[C@@H](O)[C@H](O[C@@H]3[C@@H](O)[C@H](N)C[C@H](N)[C@H]3O[C@H]3O[C@H](CO)[C@@H](O)[C@H](O)[C@H]3N)O[C@@H]2CO)[C@H](N)[C@@H](O)[C@@H]1O` [PAROMOMYCIN]?
Answer: MIC (Nocardia farcinica [1]; IFM 10152, 72 h): 8 µg/mL (≈ 13 µM); MIC (Nocardia farcinica [2]; IFM 10580, 72 h): > 1020 µg/mL; MIC (Nocardia farcinica [3]; IFM 10152, 72 h): > 1020 µg/mL; MIC (Nocardia farcinica [4]; IFM 10152, 120 h): > 1020 µg/mL

Question: With `NC[C@H]1O[C@H](O[C@H]2[C@H](O[C@@H]3O[C@H](CO)[C@@H](O)[C@H]3O)[C@@H](O)[C@H](N)C[C@@H]2N)[C@H](N)[C@@H](O)[C@@H]1O` [RIBOSTAMYCIN] as the compound, how does the MIC (Nocardia farcinica [1]; IFM 10152, 72 h) read?
Answer: 256 µg/mL (≈ 563 µM)

Question: And the MIC (Nocardia farcinica [2]; IFM 10580, 72 h)?
Answer: > 1020 µg/mL

Question: What about the MIC (Nocardia farcinica [3]; IFM 10152, 72 h) of the same compound?
Answer: > 1020 µg/mL

Question: And the MIC (Nocardia farcinica [4]; IFM 10152, 120 h)?
Answer: > 1020 µg/mL

Question: How did the MIC (Nocardia farcinica [1]; IFM 10152, 72 h) turn out when `CN[C@@H]1[C@H](O[C@H]2[C@H](O[C@H]3[C@H](O)[C@@H](O)[C@H](N=C(N)N)[C@@H](O)[C@@H]3N=C(N)N)O[C@@H](C)[C@]2(O)C=O)O[C@@H](CO)[C@H](O)[C@H]1O` [STREPTOMYCIN] was run?
Answer: 64 µg/mL (≈ 110 µM)

Question: And the MIC (Nocardia farcinica [2]; IFM 10580, 72 h)?
Answer: 128 µg/mL (≈ 220 µM)

Question: And the MIC (Nocardia farcinica [3]; IFM 10152, 72 h)?
Answer: 64 µg/mL (≈ 110 µM)

Question: What about the MIC (Nocardia farcinica [4]; IFM 10152, 120 h) of the same compound?
Answer: 128 µg/mL (≈ 220 µM)

Question: Which results are given for `NC[C@H]1O[C@H](O[C@H]2[C@H](O)[C@@H](O[C@H]3O[C@H](CO)[C@@H](O)[C@H](N)[C@H]3O)[C@H](N)C[C@@H]2N)[C@H](N)C[C@@H]1O` [TOBRAMYCIN]?
Answer: MIC (Nocardia farcinica [1]; IFM 10152, 72 h): 32 µg/mL (≈ 68.4 µM); MIC (Nocardia farcinica [2]; IFM 10580, 72 h): > 1020 µg/mL; MIC (Nocardia farcinica [3]; IFM 10152, 72 h): 64 µg/mL (≈ 137 µM); MIC (Nocardia farcinica [4]; IFM 10152, 120 h): > 1020 µg/mL

Question: How did the MIC (Nocardia farcinica [1]) turn out when GENTAMICIN was run?
Answer: 64 µg/mL

Question: And the MIC (Nocardia farcinica [2])?
Answer: > 1020 µg/mL

Question: What about the MIC (Nocardia farcinica [3]) of the same compound?
Answer: 256 µg/mL

Question: What about the MIC (Nocardia farcinica [4]) of the same compound?
Answer: > 1020 µg/mL
